Experiments:
Type in all cases: functional, cell-based
MCF7 = test: Antiproliferative activity against human MCF7 cells after 72 hrs by MTT assay; details: MCF7, 72 h
Method in brief: (§1)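 Log-phase cells seeded at 2 × 10⁴ cells/ml, 24 h at 37 °C in 5% CO₂, then exposed to compounds for 72 h at 37 °C. MTT (5 mg/ml) added for 4 h, medium discarded, formazan dissolved in DMSO, absorbance read at 570 nm. Each concentration in triplicate, experiment repeated three times. IC50 from dose-response curves of inhibition ratio versus untreated control.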

HCT-116 = test: Antiproliferative activity against human HCT116 cells after 72 hrs by MTT assay; details: HCT-116, 72 h; method in brief: as §1
[1] = Antiproliferative activity against human Bel7402 cells after 72 hrs by MTT assay; details: Bel-7402, 72 h; method in brief: as §1

| Compound | IC50 (MCF7) | IC50 (HCT-116) | IC50 [1] |
| --- | --- | --- | --- |
| NC(=S)N/N=C1/C=C(Nc2cccc(Cl)c2)C(Nc2cccc(Cl)c2)=NC1=O | 0.63 µM | 3.38 µM | 2.19 µM |
| N/C(=N\N=C1\C=C(Nc2ccc(F)cc2)C(Nc2ccc(F)cc2)=NC1=O)SCc1ccccc1 | 7.58 µM | 11.5 µM | 7.69 µM |
| Cc1cccc(NC2=C/C(=N/N=C(\N)SCc3ccccc3)C(=O)N=C2Nc2cccc(C)c2)c1 | 9.34 µM | 12.8 µM | 8.72 µM |
| COc1cccc(NC2=C/C(=N/NC(N)=S)C(=O)N=C2Nc2cccc(OC)c2)c1 | > 50 µM | – | – |
| Cc1cccc(NC2=C/C(=N/NC(N)=S)C(=O)N=C2Nc2cccc(C)c2)c1 | 0.15 µM | 8.65 µM | 2.73 µM |
| NC(=S)N/N=C1/C=C(Nc2cccc([N+](=O)[O-])c2)C(Nc2cccc([N+](=O)[O-])c2)=NC1=O | 11.1 µM | 19.4 µM | 8.11 µM |
| Cc1ccccc1NC1=C/C(=N/NC(N)=S)C(=O)N=C1Nc1ccccc1C | 0.58 µM | 1.52 µM | 1.71 µM |
| NC(=S)N/N=C1/C=C(Nc2ccccc2Cl)C(Nc2ccccc2Cl)=NC1=O | 3.49 µM | 3.54 µM | 3.42 µM |
| N/C(=N\N=C1\C=C(Nc2ccc(Cl)cc2)C(Nc2ccc(Cl)cc2)=NC1=O)SCc1ccccc1 | 7.72 µM | 9.6 µM | 17.3 µM |
| Cc1ccc(NC2=C/C(=N/NC(N)=S)C(=O)N=C2Nc2ccc(C)cc2)cc1 | 3.06 µM | 7.04 µM | 4.33 µM |
| NC(=S)N/N=C1/C=C(Nc2ccccc2)C(Nc2ccccc2)=NC1=O | 7.11 µM | 24.7 µM | 11.9 µM |
| CCOc1ccc(NC2=C/C(=N/NC(N)=S)C(=O)N=C2Nc2ccc(OCC)cc2)cc1 | 13.7 µM | 21.3 µM | 31 µM |
| COc1ccccc1NC1=C/C(=N/N=C(\N)SCc2ccccc2)C(=O)N=C1Nc1ccccc1OC | 8.34 µM | 14.5 µM | 13.1 µM |
| N/C(=N\N=C1\C=C(Nc2cccc(Cl)c2)C(Nc2cccc(Cl)c2)=NC1=O)SCc1ccccc1 | 15.2 µM | 11.7 µM | 7.16 µM |
| NC(=S)N/N=C1/C=C(Nc2ccc(Br)cc2)C(Nc2ccc(Br)cc2)=NC1=O | 2.58 µM | 2.15 µM | 5.84 µM |
| Cc1ccc(NC2=C/C(=N/N=C(\N)SCc3ccccc3)C(=O)N=C2Nc2ccc(C)cc2)cc1 | 13.4 µM | 8.27 µM | 7.68 µM |
| COc1ccc(NC2=C/C(=N/NC(N)=S)C(=O)N=C2Nc2ccc(OC)cc2)cc1 | 10.4 µM | 22.4 µM | 17.8 µM |
| O=c1[nH]cc(F)c(=O)[nH]1 [FLUOROURACIL] | 7.08 µM | 10.5 µM | 11.1 µM |
| NC(=S)N/N=C1/C=C(Nc2ccc(Cl)cc2)C(Nc2ccc(Cl)cc2)=NC1=O | 1.37 µM | 0.19 µM | 0.82 µM |
| Cc1ccccc1NC1=C/C(=N/N=C(\N)SCc2ccccc2)C(=O)N=C1Nc1ccccc1C | 16.3 µM | 13.8 µM | 17.1 µM |
| COc1ccccc1NC1=C/C(=N/NC(N)=S)C(=O)N=C1Nc1ccccc1OC | 10.2 µM | 20.8 µM | 13.4 µM |
| NC(=S)N/N=C1/C=C(Nc2ccc(F)cc2)C(Nc2ccc(F)cc2)=NC1=O | 1.12 µM | 3.72 µM | 3.66 µM |
